PfM18AAP inh-1: PfM18AAP inhibitors, malaria aminopeptidase, primary screen, biochemical, QFRET, recombinant enzyme; inhibition, % at 7.35 µM; M18 aspartyl aminopeptidase (Plasmodium falciparum 3D7); 290,000 compounds, 1.2% hits; H-Glu-NHMec fluorogenic cleavage; AID 1822, 2009;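 active = inhibition above the campaign mean inhibition over all tested compounds plus 3 SD, cut at about 28% in these data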
HCV core dimer: inhibitors of HCV core protein dimerization, primary screen, biochemical, TR-FRET, high-throughput. TR-FRET GST/Flag-core106 dimerization, 1536-well. inhibition, % at 5 µM. 300,000 compounds, 0.33% hits. AID 1899, 2009;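 active = inhibition above the mean of all tested compounds plus 3 SD, set per screening campaign, cut at about 45% in these data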
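Assay system: tagged HCV core106 pair (GST and Flag); medium: KF-containing HEPES buffer, pH 7.45, DTT, CHAPS, BSA; also added: Eu donor and XL665 acceptor anti-tag antibodies; dosing: 5 µM single dose; timing: compound-protein-antibody incubation 4 h at 22.5 °C; signal: TR-FRET 671 and 617 nm emission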
HCV NS3 hel inh: inhibitors of HCV NS3 helicase, primary screen, biochemical, Cy5 molecular beacon fluorescence; Hepatitis C virus NS3 helicase; inhibition, % at 10.9 µM; NS3 helicase DNA unwinding; 290,000 compounds, 0.56% hits;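 active = inhibition above the mean of all tested compounds plus 3 SD, set per campaign, cut at about 35% in these data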
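assay system = NS3 helicase fragment of HCV | buffer or medium = MOPS pH 6.5, MgCl2, DTT, Tween20, BSA | timing = 60 min unwinding reaction at 25 °C after ATP addition | signal = Cy5 beacon fluorescence read at start and 1 h | read-out basis = % inhibition of unwinding | control set = low DMSO, high thioflavine S at 110 µM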
ALR inh: inhibitors of human ALR sulfhydryl oxidase, primary screen, biochemical, H2O2 detection, HRP-luminol luminescence, single point; AID 485317, 2010; FAD-linked sulfhydryl oxidase ALR (Homo sapiens), P55789; 290,000 compounds, 3.8% hits; purified ALR, DTT oxidation; inhibition, % (concentration not given with the values);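 active = mean replicate inhibition above about 79%, with every replicate also reaching it, limit read from the data; inconclusive = only one of the two criteria met; inactive = mean below limit and not every replicate reaching it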
Target sequence (P55789 whole entry, looked up): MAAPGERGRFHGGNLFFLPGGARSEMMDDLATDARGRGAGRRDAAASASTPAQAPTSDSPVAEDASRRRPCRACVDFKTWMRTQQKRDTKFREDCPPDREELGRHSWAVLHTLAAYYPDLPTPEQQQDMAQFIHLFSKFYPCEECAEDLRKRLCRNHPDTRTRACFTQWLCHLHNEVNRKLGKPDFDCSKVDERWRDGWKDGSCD
ZTA counter: blocks Epstein-Barr virus ZTA, an EBNA-1 counter-screen. ZTA-DNA binding, fluorescence polarization. 320,000 compounds, 0.15% hits. P03206. inhibition, % at 11 µM; in the data active = inhibition above about 33%
Target sequence (P03206 whole entry, looked up): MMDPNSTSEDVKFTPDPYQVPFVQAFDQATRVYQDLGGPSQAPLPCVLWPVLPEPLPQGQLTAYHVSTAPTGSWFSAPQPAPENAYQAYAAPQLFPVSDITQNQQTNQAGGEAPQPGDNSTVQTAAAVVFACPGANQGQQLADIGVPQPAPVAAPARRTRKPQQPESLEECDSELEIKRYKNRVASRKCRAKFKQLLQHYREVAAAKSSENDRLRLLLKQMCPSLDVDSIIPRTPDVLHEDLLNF
EBNA-1 inh: EBNA-1 DNA-binding inhibitors, primary screen, biochemical, fluorescence polarization. inhibition, % at 14.8 µM. 300,000 compounds, 0.34% hits; in the data active = inhibition above about 28%
PfM18AAP inh-2: PfM18AAP inhibitors, malaria aminopeptidase, confirmation, biochemical, QFRET, recombinant enzyme, triplicate | shares compounds with PfM18AAP inh-1 | H-Glu-NHMec fluorogenic cleavage | inhibition, % at 7.35 µM | 2,400 compounds, 28% hits | AID 2170, 2009;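 active = mean inhibition over replicate wells above the hit cutoff set for the earlier primary screen, cut at about 29% in these data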
CTSL1 counter: cathepsin L1 inhibitors, retest, confirmation, counter-screen for PFM18AAP inhibitor project, biochemical, QFRET, triplicate; shares compounds with PfM18AAP inh-1; purified cathepsin L1, Z-Leu-Arg-MCA fluorescence; inhibition, % at 5.96 µM; 2,400 tested, under 10 active;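 active = average inhibition across replicates above the hit cutoff set in the earlier primary screen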
Each line names hits and unclear results; the compound was inactive in the other large screens (follow-up assays come after a bar, where shown). Hits are enriched below; roughly 5.2% of the tested compounds scored in any of these assays.

COc1ccc2c(-c3ccccc3)cc(N3CCOCC3)nc2c1	PfM18AAP inh-1 50 | PfM18AAP inh-2 inactive | CTSL1 counter inactive
COc1ccccc1/C=C/C(=O)OC(C)CN1CCOCC1 (centres undefined)	PfM18AAP inh-1 51 | PfM18AAP inh-2 inactive | CTSL1 counter inactive
CCOc1cc(/C=C(\CC(=O)O)c2nc3ccccc3s2)ccc1OC	none
Cc1ccc(-n2nc3c(=O)n(CC(=O)NCCc4ccccc4C)nc(C)c3c2C)cc1	none
CCOc1ccc(/C=N\NC(=O)CC(=O)NCCc2ccccc2)cc1	none
C=CCn1c2ccccc2c2n[nH]c(=S)nc21	PfM18AAP inh-1 40.0 (no result: HCV core dimer, ZTA counter, EBNA-1 inh) | PfM18AAP inh-2 inactive | CTSL1 counter inactive
NC(=S)NNc1ccc(Cl)c(Cl)c1	none (no result: ALR inh)
CC(C)(C)c1ccc(S(=O)(=O)NCC(=O)N2CCCC2)cc1	none
COc1cc(OC)c(C(=O)NCCCN2CCOCC2)cc1OC	PfM18AAP inh-1 57 | PfM18AAP inh-2 inactive | CTSL1 counter inactive
O=C(NCc1cccnc1)NC1(C(F)(F)F)Oc2ccc(Cl)cc2O1 (centres undefined)	PfM18AAP inh-1 80, ALR inh inconclusive | PfM18AAP inh-2 83 | CTSL1 counter inactive
O=C(NNC(=O)c1ccc[nH]1)Nc1cc(Cl)cc(Cl)c1	PfM18AAP inh-1 50.4 | PfM18AAP inh-2 29.1 | CTSL1 counter inactive
O=C(NCc1ccccn1)c1ccc(Cl)c(S(=O)(=O)NCc2ccccc2)c1	none (no result: PfM18AAP inh-1, HCV core dimer, HCV NS3 hel inh, EBNA-1 inh)
Cc1c(CC(=O)N[C@H](C(=O)O)C(C)C)c(=O)oc2cc3c(cc12)CCC(C)(C)O3	none (no result: HCV core dimer, ZTA counter, EBNA-1 inh)
COCCNC(=O)NC1(C(F)(F)F)Oc2ccc(Cl)cc2O1 (centres undefined)	PfM18AAP inh-1 83 (no result: ALR inh) | PfM18AAP inh-2 61 | CTSL1 counter inactive
CC(=O)Oc1ccc2c(=O)c(Oc3ccccc3)coc2c1OC(C)=O	PfM18AAP inh-1 32.7, ALR inh 99.3 | PfM18AAP inh-2 inactive | CTSL1 counter inactive
CC1CCC/C(=N/Nc2nc3ccccc3s2)C1 (centres undefined)	PfM18AAP inh-1 39, ALR inh 97 | PfM18AAP inh-2 inactive | CTSL1 counter inactive
CCOc1cc(CNc2ccc3c(c2)CCC3)ccc1O	none
COc1ccc(N2CCN(C(=O)C34CCC(C)(C(=O)C3)C4(C)C)CC2)cc1 (centres undefined)	none
COc1cc(/C=C2\SC(=S)N(NC(=O)c3ccc(O)c(OC)c3)C2=O)ccc1O	none (no result: ALR inh)
O=C(Nc1ncn[nH]1)c1ccccc1Br	PfM18AAP inh-1 38.2 | PfM18AAP inh-2 43.6 | CTSL1 counter inactive
Cc1cccc(-n2cc(-c3ccccc3)[nH]c2=S)c1	PfM18AAP inh-1 39, ALR inh 77 | PfM18AAP inh-2 inactive | CTSL1 counter inactive
Cc1ccc(O)c(N=CC2=C(O)c3ccccc3C2=O)c1	PfM18AAP inh-1 70.9 | PfM18AAP inh-2 inactive | CTSL1 counter inactive
CC(C)(C)OC(=O)N1CCN(CCNC(=O)c2ccccc2)CC1	none
CC1(c2ccccc2)NC(=O)N(CC(=O)Nc2ccc(N3CCOCC3)cc2N2CCOCC2)C1=O (centres undefined)	none (no result: PfM18AAP inh-1, HCV NS3 hel inh)
N#CC[C@H](Cc1ccccc1)N1CCN(CCc2ccccc2)CCC1=O	PfM18AAP inh-1 32.9 | PfM18AAP inh-2 inactive | CTSL1 counter inactive
COc1cc(OC)c(OC)cc1/C=N/N(C)c1ccccc1	none (no result: ALR inh)
CCCCN1C2CCCC1CC(NC(=O)c1cccc(OC)c1)C2 (centres undefined)	none (no result: ALR inh)
CC(C)(C)c1ccc(O)c(N=Cc2cc(Br)ccc2O)c1	PfM18AAP inh-1 55.9 | PfM18AAP inh-2 88.4 | CTSL1 counter inactive
Cc1nn(C)c(-c2n[nH]c(=S)n2-c2ccccc2)c1Cl	PfM18AAP inh-1 32.2 (no result: ALR inh) | PfM18AAP inh-2 inactive | CTSL1 counter inactive
CCN=c1scc(C)n1/N=C/c1ccc(O)c(O)c1O	PfM18AAP inh-1 46.0, ALR inh 99.2 | PfM18AAP inh-2 inactive | CTSL1 counter inactive
